Reference: ChEMBL document CHEMBL4033790, “Design and Synthesis of Novel Deuterated Ligands Functionally Selective for the γ-Aminobutyric Acid Type A Receptor (GABAAR) α6 Subtype with Improved Metabolic Stability and Enhanced Bioavailability” (J Med Chem, 2018)

Experiments:
[1] = Metabolic stability in mouse liver microsomes assessed as parent compound remaining at 10 uM after 60 mins by LC-MS analysis; type: ADME, microsome; conditions: read-out: Stability
Method in brief: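 The 60 min samples of the microsomal incubation (10 μM compound, human or mouse liver microsomes at 0.5 mg/mL, NADPH regenerating system, 37 °C) were analysed by LC-MS. Detection used SIM mode with dual ESI/APCI ionization, calibrated to the retention times and masses of the parent and its O-demethylated metabolites. Peak intensities were measured.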

Mus musculus [2] = test: Neurotoxicity in Swiss Webster mouse assessed as induction of motor impairment at 40 mg/kg administered via oral gavage measured after 10 to 60 mins by rotarod method; type: toxicity, organism-based; conditions: in vivo
Method in brief: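 Female mice were given a single oral gavage dose of 40 mg/kg, either in 50% PBS/40% propylene glycol/10% DMSO or, for poorly soluble compounds, in 2% polyethylene glycol plus 2.5% hydroxymethyl cellulose. Rotarod performance was tested 10, 30 and 60 min after dosing, with diazepam 5 mg/kg as positive control.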

[3] = Cmax in Wistar rat plasma at 10 mg/kg, ip administered as single dose measured at 5 to 720 mins post dose by HPLC-MS/MS analysis; type: ADME, organism-based; design: dose 10 mg/kg, route intraperitoneal
Method in brief: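 Male Wistar rats (250-350 g) given a single 10 mg/kg i.p. dose of a 5 mg/ml suspension in 85% distilled water, 14% propylene glycol, 1% Tween 80. Three rats per time point (5, 20, 60, 180, 720 min). Blood and brain were collected after sacrifice. Drug was recovered by solid phase extraction and quantified by HPLC-MS/MS.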

[4] = Tmax in Wistar rat plasma at 10 mg/kg, ip administered as single dose by HPLC-MS/MS analysis; type: ADME, organism-based
Method in brief: (§1)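 Male Wistar rats (250–350 g) received a single i.p. dose of 10 mg/kg as a 5 mg/ml suspension in 85% water, 14% propylene glycol and 1% Tween 80. Three rats per time point were sacrificed at 5, 20, 60, 180 and 720 min for plasma and brain. Samples were cleaned up by solid-phase extraction and quantified by HPLC-MS/MS.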

[5] = AUC (0 to 12 hrs) in Wistar rat plasma at 10 mg/kg, ip administered as single dose by HPLC-MS/MS analysis; type: ADME, organism-based; design: time < 12 hr, dose 10 mg/kg, route intraperitoneal
[6] = Terminal elimination half-life in Wistar rat plasma at 10 mg/kg, ip administered as single dose by HPLC-MS/MS analysis; type: ADME, organism-based; conditions: read-out: beta t1/2 (converted); method in brief: as §1
[7] = Tmax in Wistar rat brain at 10 mg/kg, ip administered as single dose by HPLC-MS/MS analysis; type: ADME, organism-based; method in brief: as §1
Brain [8] = test: AUC (0 to 12 hrs) in Wistar rat brain at 10 mg/kg, ip administered as single dose by HPLC-MS/MS analysis; type: ADME, organism-based; design: dose 10 mg/kg, time < 12 hr, route intraperitoneal; conditions: in vivo
[9] = Terminal elimination half-life in Wistar rat brain at 10 mg/kg, ip administered as single dose by HPLC-MS/MS analysis; type: ADME, organism-based; conditions: read-out: beta t1/2 (converted); method in brief: as §1
[10] = Cmax in Wistar rat plasma at 2 mg/kg administered as single dose via oral gavage measured at 5 to 1440 mins post dose by HPLC-MS/MS analysis; type: ADME, organism-based; design: dose 2 mg/kg, route oral
Method in brief: (§2)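 Absolute oral bioavailability study in Wistar rats: single 2 mg/kg dose by oral gavage or IV, using nanoemulsion formulations. Three rats per time point (5, 30, 120, 480, 1440 min). Plasma and brain were extracted by solid phase extraction and levels measured by HPLC-MS/MS. Bioavailability was calculated from plasma AUC for the two routes.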

[11] = Tmax in Wistar rat plasma at 2 mg/kg administered as single dose via oral gavage by HPLC-MS/MS analysis; type: ADME, organism-based
Method in brief: (§3)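 Male Wistar rats (250–350 g) received a single 2 mg/kg dose, by oral gavage or IV, from nanoemulsion formulations. Three rats per time point were sampled for plasma and brain at 5, 30, 120, 480 and 1440 min. Compound levels were measured by HPLC-MS/MS after solid-phase extraction; oral bioavailability was derived from plasma AUCs for the two routes.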

[12] = AUC (0 to 24 hrs) in Wistar rat plasma at 2 mg/kg administered as single dose via oral gavage by HPLC-MS/MS analysis; type: ADME, organism-based; design: dose 2 mg/kg, time < 24 hr, route oral
[13] = Terminal elimination half-life in Wistar rat plasma at 2 mg/kg administered as single dose via oral gavage by HPLC-MS/MS analysis; type: ADME, organism-based; conditions: read-out: beta t1/2 (converted); method in brief: as §3
[14] = Cmax in Wistar rat plasma at 2 mg/kg, iv administered as single dose measured at 5 to 1440 mins post dose by HPLC-MS/MS analysis; type: ADME, organism-based; design: dose 2 mg/kg, route intravenous; method in brief: as §2
[15] = Tmax in Wistar rat plasma at 2 mg/kg, iv administered as single dose by HPLC-MS/MS analysis; type: ADME, organism-based; method in brief: as §3
[16] = AUC (0 to 24 hrs) in Wistar rat plasma at 2 mg/kg, iv administered as single dose by HPLC-MS/MS analysis; type: ADME, organism-based; design: dose 2 mg/kg, time < 24 hr, route intravenous
[17] = Terminal elimination half-life in Wistar rat plasma at 2 mg/kg, iv administered as single dose by HPLC-MS/MS analysis; type: ADME, organism-based; conditions: read-out: beta t1/2 (converted); method in brief: as §3
[18] = Cmax in Wistar rat brain at 2 mg/kg administered as single dose via oral gavage measured at 5 to 1440 mins post dose by HPLC-MS/MS analysis; type: ADME, organism-based; design: dose 2 mg/kg, route oral
Method in brief: (§4)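 Male Wistar rats (250-350 g) received a single 2 mg/kg dose, nanoemulsion formulation, by oral gavage or IV. Three rats per time point (5, 30, 120, 480, 1440 min); plasma and brain collected. Compound extracted by solid-phase extraction and quantified by HPLC-MS/MS. Absolute oral bioavailability was calculated from plasma AUC after the two routes.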

[19] = Tmax in Wistar rat brain at 2 mg/kg administered as single dose via oral gavage by HPLC-MS/MS analysis; type: ADME, organism-based; method in brief: as §3
Brain [20] = test: AUC (0 to 24 hrs) in Wistar rat brain at 2 mg/kg administered as single dose via oral gavage by HPLC-MS/MS analysis; type: ADME, organism-based; design: time < 24 hr, dose 2 mg/kg, route oral; conditions: in vivo
[21] = Cmax in Wistar rat brain at 2 mg/kg, iv administered as single dose measured at 5 to 1440 mins post dose by HPLC-MS/MS analysis; type: ADME, organism-based; design: dose 2 mg/kg, route intravenous; method in brief: as §2
[22] = Tmax in Wistar rat brain at 2 mg/kg, iv administered as single dose by HPLC-MS/MS analysis; type: ADME, organism-based; method in brief: as §3
Brain [23] = test: AUC (0 to 24 hrs) in Wistar rat brain at 2 mg/kg, iv administered as single dose by HPLC-MS/MS analysis; type: ADME, organism-based; design: time < 24 hr, dose 2 mg/kg, route intravenous; conditions: in vivo
[24] = Terminal elimination half-life in Wistar rat brain at 2 mg/kg, iv administered as single dose by HPLC-MS/MS analysis; type: ADME, organism-based; conditions: read-out: beta t1/2 (converted); method in brief: as §4
[25] = Ratio of brain AUC (0 to t) to plasma AUC (0 to t), Kp of the compound in Wistar rat at 10 mg/kg, ip administered as single dose by HPLC-MS/MS analysis; type: ADME, organism-based
Rattus norvegicus = test: Hyperlocomotor activity in Wistar rat assessed as total distance travelled at 3 to 10 mg/kg, ip after 60 mins; type: ADME, organism-based; conditions: in vivo, 1 h
Mus musculus [26] = test: Hyperlocomotor activity in C57BL/6 mouse assessed as total distance travelled at 3 to 10 mg/kg, ip after 60 mins; type: ADME, organism-based; conditions: in vivo, 1 h
[27] = target: Voltage-gated inwardly rectifying potassium channel KCNH2 (Homo sapiens, UniProt Q12809); test: Displacement of [3H]-dofetilide from human ERG expressed in HEK cell membranes at >10 uM after 60 to 90 mins by scintillation counting
Chain of Voltage-gated inwardly rectifying potassium channel KCNH2 (Q12809 whole entry): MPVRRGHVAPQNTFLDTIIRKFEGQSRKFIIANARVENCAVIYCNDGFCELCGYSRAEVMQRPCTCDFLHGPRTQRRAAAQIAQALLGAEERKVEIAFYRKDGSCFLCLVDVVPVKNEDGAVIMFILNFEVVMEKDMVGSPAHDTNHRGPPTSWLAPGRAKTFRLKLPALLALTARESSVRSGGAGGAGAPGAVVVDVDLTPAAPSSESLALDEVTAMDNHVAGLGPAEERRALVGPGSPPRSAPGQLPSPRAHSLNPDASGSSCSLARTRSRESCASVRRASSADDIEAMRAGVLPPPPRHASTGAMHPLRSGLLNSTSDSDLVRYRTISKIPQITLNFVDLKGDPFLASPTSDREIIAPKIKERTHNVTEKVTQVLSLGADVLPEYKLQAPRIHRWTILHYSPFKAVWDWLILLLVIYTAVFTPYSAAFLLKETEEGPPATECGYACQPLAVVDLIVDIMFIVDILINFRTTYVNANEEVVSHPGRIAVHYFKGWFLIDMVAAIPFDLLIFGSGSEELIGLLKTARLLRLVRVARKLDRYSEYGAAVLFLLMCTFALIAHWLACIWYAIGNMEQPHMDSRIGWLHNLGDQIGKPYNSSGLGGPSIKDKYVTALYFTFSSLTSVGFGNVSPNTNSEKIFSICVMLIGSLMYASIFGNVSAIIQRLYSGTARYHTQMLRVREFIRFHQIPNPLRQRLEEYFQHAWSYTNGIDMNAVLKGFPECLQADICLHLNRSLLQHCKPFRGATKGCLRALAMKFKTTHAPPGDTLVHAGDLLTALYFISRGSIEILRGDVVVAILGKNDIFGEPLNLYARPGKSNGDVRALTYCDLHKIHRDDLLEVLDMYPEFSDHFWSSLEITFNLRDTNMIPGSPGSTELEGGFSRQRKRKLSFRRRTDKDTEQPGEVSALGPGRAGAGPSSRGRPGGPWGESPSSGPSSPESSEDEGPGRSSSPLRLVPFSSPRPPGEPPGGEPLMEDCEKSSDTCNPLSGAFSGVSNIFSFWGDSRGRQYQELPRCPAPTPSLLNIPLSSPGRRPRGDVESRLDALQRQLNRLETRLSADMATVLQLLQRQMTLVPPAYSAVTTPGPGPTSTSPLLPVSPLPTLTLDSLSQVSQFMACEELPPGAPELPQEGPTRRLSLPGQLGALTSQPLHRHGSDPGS

Compound	remaining at 1 h, 10 µM [1]	Activity (Mus musculus [2])	Cmax [3]	Tmax [4]	AUC(0-t) at 12 h [5]	half-life [6]	Tmax [7]	AUC (Brain [8])	half-life [9]	Cmax [10]	Tmax [11]	AUC(0-t) at 24 h [12]	half-life [13]	Cmax [14]	Tmax [15]	AUC(0-t) at 24 h [16]	half-life [17]	Cmax [18]	Tmax [19]	AUC (Brain [20])	further results
[2H]C([2H])([2H])Oc1ccc(-n2nc3c4ccc(OC)cc4[nH]cc-3c2=O)cc1	92.8%	Non-Toxic	4430 ng/mL	1.67 h	24200 ng·h/mL	212 min	2.33 h	3350.72 ng·h/g	137 min	222 ng/mL	5.5 h	3000 ng·h/mL	84 min	728 ng/mL	0 h	3000 ng·h/mL	117 min	67.3 ng/g	3.5 h	513.12 ng·h/g	Cmax [21]: 71.9 ng/g; Tmax [22]: 1.36 h; AUC (Brain [23]): 573.46 ng·h/g; half-life [24]: 260 min; Kp [25]: 0.13; Activity (Rattus norvegicus): Toxic; Activity (Mus musculus [26]): Toxic; inhibition (INH) [27]: Not Active
COc1ccc(-n2nc3c4ccc(OC)cc4[nH]cc-3c2=O)cc1	80.3%	Non-Toxic	5050 ng/mL	1 h	28800 ng·h/mL	90.6 min	2.33 h	2177.98 ng·h/g	118 min	173 ng/mL	2 h	1270 ng·h/mL	540 min	597 ng/mL	0 h	1890 ng·h/mL	317 min	67.3 ng/g	1.5 h	708.21 ng·h/g	Cmax [21]: 84.5 ng/g; Tmax [22]: 0.86 h; AUC (Brain [23]): 857.8 ng·h/g; half-life [24]: 656 min; Kp [25]: 0.08; Activity (Rattus norvegicus): Toxic; Activity (Mus musculus [26]): Toxic; inhibition (INH) [27]: Not Active
